SMILES strings stand for the structures.

This assay deals with Dermatophagoides pteronyssinus. The experiment in a line: Pesticidal activity against Dermatophagoides pteronyssinus after 24 hrs. Type of assay: functional, organism-based. The essentials: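 D. pteronyssinus reared on 90% yeast powder/10% beard shavings at 25 °C, 75% RH, dark. Compounds in absolute EtOH dried 24 h on 2 cm2 well bottoms; rims glued. 100 mites per well, 24 h at 25 °C, 75% RH, dark. Dead = no movement when prodded. Abbott-corrected mortality; EC50 by linear regression. Seven 2-fold dilutions, 0.01–0.640 g/m2, triplicate, repeated after one week.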
On to `O=c1ccc2ccccc2o1` [COUMARIN], for which the EC50 is recorded as 0.032 g/m2.
Then `c1ccc(C2CCc3ccccc3O2)cc1` (stereo unspecified) [FLAVANE], with 0.15 g/m2.
Then `O=C(OCc1ccccc1)c1cc(=O)c2ccccc2o1`, with 0.495 g/m2.
Next, `O=Cc1cc(C(=O)OCc2ccccc2)ccc1O`: 0.242 g/m2; `O=C(OCc1ccccc1)c1ccc2oc(=O)ccc2c1`: 0.495 g/m2.
On to `O=C1CCOc2ccccc21` [CHROMANONE], for which the EC50 worked out at 0.07 g/m2.
Consider `Cc1ccc2oc(=O)ccc2c1`, for which the EC50 is listed as 0.04 g/m2.
Next, `O=c1ccoc2ccccc12` [CHROMONE]: 0.037 g/m2; `Oc1ccccc1CCCc1ccccc1` [CHALCANE]: 0.31 g/m2.
For `O=C(OCc1ccccc1)c1ccccc1O` [BENZYL SALICYLATE], the EC50 came to 0.025 g/m2.
As for `O=c1cc(O)c2ccccc2o1` [4-HYDROXYCOUMARINS], the EC50 was greater than 1.5 g/m2.
Next, `O=C(OCc1ccccc1)c1cccc(O)c1`: 0.495 g/m2; `O=C(OCc1ccccc1)c1ccc(O)cc1`: 0.495 g/m2; `O=c1cc(-c2ccccc2)oc2ccccc12` [FLAVONE]: 0.5 g/m2.
On to `O=C1CC(c2ccccc2)Oc2ccccc21` (stereo unspecified) [FLAVANONE], for which the EC50 is 0.09 g/m2.
For the compound `O=C(/C=C/c1ccccc1)OCc1ccccc1` [BENZYL CINNAMATE], the EC50 is 0.18 g/m2.
Then `O=c1ccc2ccc(O)cc2o1` [UMBELLIFERONE], with greater than 1.5 g/m2.
The compound `O=C(OCc1ccccc1)c1cc2ccccc2oc1=O` returned an EC50 of 0.28 g/m2.
For `O=C(OCc1ccccc1)c1ccccc1` [BENZYL BENZOATE], the EC50 was 0.025 g/m2.
Turning to `O=C(OCc1ccccc1)c1ccc(=O)oc1` [BENZYL COUMALATE], the EC50 came out at 0.495 g/m2.
For `O=C(OCc1ccccc1)c1cccc2oc(=O)ccc12`, the EC50 stood at 0.495 g/m2.

The values are drawn from ChEMBL document CHEMBL1146519, “Acaricidal activity of tonka bean extracts. Synthesis and structure-activity relationships of bioactive derivatives” (J Nat Prod, 2003).
